The source made the active and inactive calls. No cut-off for these calls is given here.
How the values were obtained:
[1] = Cytotoxicity against human MRC5 SV2 cells assessed as reduction in cell viability incubated for 3 days by resazurin dye based assay; details: MRC-5 SV2, 72 h
Trypanosoma cruzi [2] = assay: Antitrypanosomal activity against Trypanosoma cruzi Tulahuen CL2 amastigotes infected in human MRC5 SV2 cells incubated for 7 days by chlorophenol red beta-D-galactopyranoside substrate based spectrophotometric assay; assay type: functional, organism-based; details: Tulahuen CL2, MRC-5 SV2, 168 h
In short: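 Intracellular amastigotes of β-galactosidase-expressing Tulahuen strain grown in MRC-5 fibroblast host cells. EC50 in μM given as mean and SEM of two or three independent experiments; some values come from a single determination.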

[3] = Selectivity index, ratio for EC50 for human MRC5 SV2 cells to EC50 for Trypanosoma cruzi Tulahuen CL2 amastigotes infected in human MRC5 SV2 cells; assay type: toxicity, cell-based; details: read-out: Ratio EC50
Trypanosoma cruzi [4] = assay: Antitrypanosomal activity against bloodstream form of Trypanosoma cruzi Y trypomastigotes measured after 24 hrs by Neubauer chamber-based light microscopic analysis; assay type: functional, organism-based
L929 = assay: Cytotoxicity against mouse L929 cells assessed as reduction in cell viability; assay type: cell-based
[5] = Cytotoxicity against Swiss mouse primary cardiac cells assessed as reduction in cell viability incubated for 24 hrs by PrestoBlue dye based colorimetry
Trypanosoma cruzi [6] = assay: (§1) In vivo antitrypanosomal activity against Trypanosoma cruzi Y trypomastigotes infected in Swiss mouse assessed as reduction in parasitemia at 100 mg/kg, po administered once daily via gavage for 5 days starting from 5 days post-infection and measured 8 days post-infection by light microscopic method relative to control; assay type: functional; set-up: scale not given: the % may be the effect or the level left
In short: (§2)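 Male Swiss Webster mice (18-20 g, 4-5 weeks) infected i.p. with 10⁴ Y-strain bloodstream trypomastigotes; six per group. Oral gavage from 5 dpi for 5 consecutive days: test compound at 25 mg/kg b.i.d. (2.0 mg/mL in 10% EtOH, 0.1 M citrate pH 3.02), benznidazole at 100 mg/kg s.i.d. Parasites counted in 5 μL tail blood to 30 dpi; mortality followed daily to 40 dpi.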

Trypanosoma cruzi [7] = assay: as §1, with “up to 30” for “8”; assay type: functional; set-up: scale not given: the % may be the effect or the level left; in short: as §2
Trypanosoma cruzi [8] = assay: In vivo antitrypanosomal activity against Trypanosoma cruzi Y trypomastigotes infected in Swiss mouse assessed as mouse survival at 100 mg/kg, po administered once daily via gavage for 5 days starting from 5 days post-infection and measured daily up to 40 days post-infection; assay type: functional, organism-based; in short: as §2
[9] = Toxicity in Swiss Webster mouse infected with Trypanosoma cruzi Y trypomastigotes assessed as body weight loss at 100 mg/kg, po administered once daily via gavage for 5 days starting from 5 days post-infection and measured daily up to 40 days post-infection; assay type: organism-based; details: in vivo
In short: (§3)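 Male Swiss Webster mice were infected i.p. with 10⁴ Y-strain trypomastigotes and treated by oral gavage for 5 days from 5 dpi. Regimens were 25 mg/kg b.i.d. (10% EtOH/citrate vehicle) or benznidazole 100 mg/kg s.i.d. Body weight and visual clinical signs were monitored, with daily mortality checks up to 40 dpi. There were six mice per group.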

[10] = Toxicity in Swiss Webster mouse infected with Trypanosoma cruzi Y trypomastigotes assessed as appearance of clinical symptoms at 100 mg/kg, po administered once daily via gavage for 5 days starting from 5 days post-infection and measured daily up to 40 days post-infection; assay type: organism-based; details: in vivo; in short: as §3
Trypanosoma cruzi [11] = assay: (§4) In vivo antitrypanosomal activity against Trypanosoma cruzi Y trypomastigotes infected in Swiss mouse assessed as reduction in parasitemia at 100 mg/kg, po administered once daily for 5 days with 2 days interval for 3 cycles and measured 9 days post-infection by light microscopy; assay type: functional, organism-based
In short: (§5)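 Male Swiss Webster mice infected i.p. with 10⁴ Y-strain bloodstream trypomastigotes; six per group. Oral gavage from 5 dpi for 15 days (three 5-day rounds, 2 days off): test compound 25 mg/kg b.i.d., benznidazole 100 mg/kg s.i.d. Parasites counted in 5 μL tail blood to 30 dpi; mortality followed to 53 dpi.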

Trypanosoma cruzi [12] = assay: as §4, with “up to 30” for “9”, “microscopy relative to control” for “microscopy”; assay type: functional, organism-based; in short: as §5
Trypanosoma cruzi [13] = assay: In vivo antitrypanosomal activity against Trypanosoma cruzi Y trypomastigotes infected in Swiss mouse assessed as mouse survival at 100 mg/kg, po administered once daily for 5 days with 2 days interval for 3 cycles and measured […]; assay type: functional, organism-based; in short: as §5
[14] = Toxicity in Swiss Webster mouse infected with Trypanosoma cruzi Y trypomastigotes assessed as body weight loss at 100 mg/kg, po administered once daily for 5 days with 2 days interval for 3 cycles; assay type: organism-based; details: in vivo
In short: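 Y-strain-infected male Swiss Webster mice were dosed orally for 15 days (three rounds of 5 days, 2 drug-free days between) starting at 5 dpi. Regimens were 25 mg/kg b.i.d. or benznidazole 100 mg/kg s.i.d. Weight loss was recorded as a sign of toxicity, with mortality checked daily up to 53 dpi. There were six mice per group.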

Trypanosoma cruzi [15] = assay: Antitrypanosomal activity against Trypanosoma cruzi Y amastigotes infected in Swiss mouse primary cardiac cells incubated for 168 hrs with media replenishment for every 48 hrs followed by compound washout and measured after 168 hrs by light microscopic method; assay type: functional, organism-based
In short: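 Cardiac cells plated 24 h, then infected 24 h at 37 °C with Y-strain bloodstream trypomastigotes (parasite:host 10:1) and washed. Serial dilutions (up to 5 µM) for 168 h at 37 °C, drug medium renewed every 48 h. PBS rinse, 168 h drug-free. Giemsa-stained; infected cells and parasites per cell scored in 200 cells. EC50 from infection-index inhibition; two experiments, duplicate.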

Trypanosoma cruzi [16] = assay: In vivo antitrypanosomal activity against Trypanosoma cruzi Y trypomastigotes infected in Swiss mouse assessed as reduction in parasitemia at 100 mg/kg, po administered once daily via gavage for 5 days starting from 5 days post-infection in presence of cyclophosphamide by light microscopic method; assay type: functional, organism-based
Trypanosoma cruzi [17] = assay: In vivo antitrypanosomal activity against Trypanosoma cruzi Y trypomastigotes infected in Swiss mouse assessed as reduction in parasitemia at 100 mg/kg, po administered once daily for 5 days with 2 days interval for 3 cycles in presence of cyclophosphamide by light microscopy; assay type: functional, organism-based

SMILES	EC50 [1] [µM]	EC50 (Trypanosoma cruzi [2]) [µM]	selectivity ratio [3]	further results
Nc1ccnc2c1c(-c1ccc(Cl)cc1)cn2[C@@H]1O[C@H](CO)[C@@H](O)[C@H]1O	> 64	> 64		
Nc1ccnc2c1c(-c1ccccn1)cn2[C@@H]1O[C@H](CO)[C@@H](O)[C@H]1O	> 64	> 64		
Nc1ccnc2c1c(-c1cccs1)cn2[C@@H]1O[C@H](CO)[C@@H](O)[C@H]1O	> 64	36.9	> 1.7	
C#Cc1cn([C@@H]2O[C@H](CO)[C@@H](O)[C@H]2O)c2nccc(N)c12	59	0.08	730	EC50 (Trypanosoma cruzi [4]): 40.5 µM; EC50 (L929): > 200 µM
C[C@H]1O[C@@H](n2cc(I)c3c(N)ccnc32)[C@H](O)[C@@H]1O	> 64	> 64		
Nc1ccnc2c1c(-c1ccccc1)cn2[C@@H]1O[C@H](CO)[C@@H](O)[C@H]1O	> 64	> 64		
Nc1ccnc2[nH]cc(I)c12	> 64	> 64		
Cc1ccnc2c1c(I)cn2[C@@H]1O[C@H](CO)[C@@H](O)[C@H]1O	2.29	7.98	0.29	
N#Cc1cn([C@@H]2O[C@H](CO)[C@@H](O)[C@H]2O)c2nccc(N)c12	18.5	4	4.6	
CCc1cn([C@@H]2O[C@H](CO)[C@@H](O)[C@H]2O)c2nccc(N)c12	> 64	> 64		
Nc1ccnc2c1c(C#Cc1ccccc1)cn2[C@@H]1O[C@H](CO)[C@@H](O)[C@H]1O	> 64	> 64		
Nc1ccnc2c1c(/C=C/c1ccccc1)cn2[C@@H]1O[C@H](CO)[C@@H](O)[C@H]1O	> 64	> 64		
Nc1ccnc2c1c(Cl)cn2[C@@H]1O[C@H](CO)[C@@H](O)[C@H]1O	> 64	0.19	> 337	EC50 (Trypanosoma cruzi [4]): > 50 µM; EC50 [5]: > 400 µM; EC50 (L929): > 200 µM
Nc1ccnc2c1c(F)cn2[C@@H]1O[C@H](CO)[C@@H](O)[C@H]1O	> 64	8.8	> 7.3	
OC[C@H]1O[C@@H](n2cc(I)c3c(Cl)ccnc32)[C@H](O)[C@@H]1O	2.18	2.14	1	
Nc1ccnc2c1c(I)cn2[C@@H]1O[C@H](CO)C[C@H]1O	> 64	> 64		
OC[C@H]1O[C@@H](n2cc(I)c3cccnc32)[C@H](O)[C@@H]1O	52.9	1.75	> 30	EC50 (Trypanosoma cruzi [4]): 36.3 µM; EC50 (L929): > 200 µM
Nc1ccnc2c1c(Br)cn2[C@@H]1O[C@H](CO)[C@@H](O)[C@H]1O	> 64	0.2	> 320	
Nc1ccnc2c1c(C1CCCCC1)cn2[C@@H]1O[C@H](CO)[C@@H](O)[C@H]1O	> 64	> 64		
O=C(Cn1ccnc1[N+](=O)[O-])NCc1ccccc1 [BENZNIDAZOLE]		2.36		Activity (Trypanosoma cruzi [6]): 100%; Activity (Trypanosoma cruzi [7]): 100%; Activity (Trypanosoma cruzi [8]): Active; Activity [9]: Non-Toxic; Activity [10]: Non-Toxic; Activity (Trypanosoma cruzi [11]): Active; Activity (Trypanosoma cruzi [12]): Active; Activity (Trypanosoma cruzi [13]): inactive; Activity [14]: Non-Toxic; EC50 (Trypanosoma cruzi [4]): 5.7 µM; EC50 [5]: > 400 µM; EC50 (L929): > 200 µM; EC50 (Trypanosoma cruzi [15]): 2.7 µM; Activity (Trypanosoma cruzi [16]): inactive; Activity (Trypanosoma cruzi [17]): inactive
C=Cc1cn([C@@H]2O[C@H](CO)[C@@H](O)[C@H]2O)c2nccc(N)c12	> 64	0.81	> 79	EC50 (Trypanosoma cruzi [4]): > 50 µM; EC50 (L929): > 200 µM
Nc1ncnc2c1c(I)cn2[C@@H]1O[C@H](CO)[C@@H](O)[C@H]1O [IODOTUBERCIDIN]	5.35	0.8	6.7	
Nc1ccnc2c1c([N+](=O)[O-])cn2[C@@H]1O[C@H](CO)[C@@H](O)[C@H]1O	> 64	47.7	> 1.3	
Nc1ccnc2c1c(I)cn2[C@H]1C[C@H](O)[C@@H](CO)O1	> 64	> 64		
Nc1ccnc2c1ccn2[C@@H]1O[C@H](CO)[C@@H](O)[C@H]1O	17.9	2.27	7.9	
Nc1ccnc2c1c(C(F)(F)F)cn2[C@@H]1O[C@H](CO)[C@@H](O)[C@H]1O	0.73	1.56	0.47	
Cc1cn([C@@H]2O[C@H](CO)[C@@H](O)[C@H]2O)c2nccc(N)c12	51.6	1.14	45	EC50 (Trypanosoma cruzi [4]): > 50 µM; EC50 (L929): > 200 µM
Nc1ccnc2c1c(C1=CCCCC1)cn2[C@@H]1O[C@H](CO)[C@@H](O)[C@H]1O	> 64	> 64		

— ChEMBL document CHEMBL4414577, “Discovery of Pyrrolo[2,3-b]pyridine (1,7-Dideazapurine) Nucleoside Analogues as Anti-Trypanosoma cruzi Agents” (J Med Chem, 2019)
